ChEMBL document CHEMBL4190282, “The Conjugated Double Bond of Coniferyl Aldehyde Is Essential for Heat Shock Factor 1 Mediated Cytotoprotection” (J Nat Prod, 2017)

Assays:
[1] = target: T1, Heat shock factor protein 1 (Homo sapiens) (UniProt Q00613); assay: Activation of HSF1 in human L132 cells assessed as increase in HSP27 protein levels at 3 uM by immunoblotting analysis; assay type: cell-based; conditions: TDE = time-dependent effect
T1 sequence (whole entry): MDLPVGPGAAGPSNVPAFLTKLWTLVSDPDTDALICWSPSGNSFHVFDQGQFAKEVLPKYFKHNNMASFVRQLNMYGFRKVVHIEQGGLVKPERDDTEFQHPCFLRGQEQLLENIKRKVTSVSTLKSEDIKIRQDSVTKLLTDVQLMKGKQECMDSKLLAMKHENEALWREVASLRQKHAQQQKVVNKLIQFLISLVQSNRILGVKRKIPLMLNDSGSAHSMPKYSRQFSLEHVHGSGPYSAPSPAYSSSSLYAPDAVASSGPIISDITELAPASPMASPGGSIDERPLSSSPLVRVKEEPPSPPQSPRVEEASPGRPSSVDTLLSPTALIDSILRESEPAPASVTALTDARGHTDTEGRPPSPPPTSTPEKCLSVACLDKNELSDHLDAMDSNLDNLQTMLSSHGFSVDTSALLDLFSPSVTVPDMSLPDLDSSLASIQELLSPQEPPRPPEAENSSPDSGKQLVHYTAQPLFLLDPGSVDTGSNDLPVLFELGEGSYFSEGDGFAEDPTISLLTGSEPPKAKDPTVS
Method in brief: (§1)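 L132 cells treated at 3 μM for 12 h, or at various doses for 12 h, or at 3 μM over a time course. Lysates resolved by SDS-PAGE, blotted to nitrocellulose, milk-blocked, primary antibodies 18 h at 4 °C, ECL detection. HSP27, HSP70 and Ser326-phospho-HSF1 bands normalized to loading control; ≥3 independent experiments; celastrol 1 μM positive control.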

[2] = target: T1, Heat shock factor protein 1 (Homo sapiens); assay: Activation of HSF1 in human L132 cells assessed as increase in HSP27 protein levels after 12 hrs by immunoblotting analysis; assay type: cell-based; method in brief: as §1

Activity [1]	Activity [2]	Structure (SMILES)
Tde	–	COc1cc(/C=C/CO)ccc1O [CONIFERYL ALCOHOL]
–	Dose-dependent effect	COc1cc(/C=C/C=O)ccc1O [CONIFERYL ALDEHYDE]
